Eleven compounds from ChEMBL document CHEMBL5346884, “Discovery, synthesis and mechanism study of 2,3,5-substituted [1,2,4]-thiadiazoles as covalent inhibitors targeting 3C-Like protease of SARS-CoV-2” (Eur J Med Chem, 2023) can be followed below.

For series [1], the target named is T1, Replicase polyprotein 1ab (Severe acute respiratory syndrome coronavirus 2, UniProt P0DTD1). Nature of the series: Inhibition of full-length recombinant SARS-CoV-2 3CL protease expressed in Escherichia coli BL21 (DE3) cells using fluorogenic MCA-AVLQSGFR-Lys (Dnp)-Lys-NH2 substrate preincubated for 10 mins followed by substrate addition measured for 3.5 mins by FRET assay.

The test system of the next series is SARS-CoV-2. Nature of the series: Antiviral activity against SARS-CoV-2 infected in African green monkey Vero E6 cells assessed as reduction in viral replication incubated for 24 hrs by qRT-PCR analysis. The series is classed as functional, organism-based. To be noted: Severe acute respiratory syndrome coronavirus 2, Vero C1008, 24 h.
A further series has as its system Vero C1008. Nature of the series: Cytotoxicity against African green monkey Vero E6 cells incubated for 24 hrs by WST-8 assay. Format: toxicity, cell-based. The following applies: chlorocebus sabaeus, vero c1008, 24 h. In outline:
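Vero E6 cells grown in DMEM with 10% FBS at 37 °C, 5% CO₂. Compounds tested as 2-fold dilutions, 9 concentrations, in DMEM with 2% FBS, triplicate per concentration, for 24 h. WST-8 added and absorbance read at 450 nm after 0.5–1 h. Viability expressed relative to DMSO control.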

Series [2] concerns the target T1, Replicase polyprotein 1ab. The series is described as follows: Binding affinity to CM5 chip-immobilised full-length recombinant SARS-CoV-2 3CL protease expressed in Escherichia coli BL21 (DE3) cells assessed as dissociation constant by SPR analysis. An outline of the steps:
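SPR at 25 °C in HBS-EP (10 mM HEPES pH 7.4, 150 mM NaCl, 3.0 mM EDTA, 0.05% Tween-20) with 5% DMSO. Protease immobilised at 8000–10000 RU. Compounds were run as an eight-concentration series, with 240 s association and 200 s dissociation. Surface washed with 50% DMSO each cycle.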

For series [3], the target named is T1, Replicase polyprotein 1ab. The series is described as follows: Inhibition of full-length recombinant SARS-CoV-2 3CL protease expressed in Escherichia coli BL21 (DE3) cells using fluorogenic MCA-AVLQSGFR-Lys (Dnp)-Lys-NH2 substrate preincubated for 10 mins followed by substrate addition measured immediately by FRET assay. In outline: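 FRET assay: 50 nM protease (final) in 50 mM Tris–HCl pH 7.3, 1 mM EDTA, with serially diluted compound. Compound–enzyme preincubation was 10 min in the standard assay, and 0, 5, 10 or 20 min in the time-dependence test. Substrate added at 10 μM final. Fluorescence (ex 320/em 405 nm) read every 35 s for 3.5 min. Initial rates normalised to DMSO control.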

For series [4], the target named is T1, Replicase polyprotein 1ab. Nature of the series: Inhibition of full-length recombinant SARS-CoV-2 3CL protease expressed in Escherichia coli BL21 (DE3) cells using fluorogenic MCA-AVLQSGFR-Lys (Dnp)-Lys-NH2 substrate preincubated for 10 mins followed by substrate addition measured after 5 mins by FRET assay.
For series [5], the target named is T1, Replicase polyprotein 1ab. The series is described as follows: Inhibition of full-length recombinant SARS-CoV-2 3CL protease expressed in Escherichia coli BL21 (DE3) cells using fluorogenic MCA-AVLQSGFR-Lys (Dnp)-Lys-NH2 substrate preincubated for 10 mins followed by substrate addition measured after 10 mins by FRET assay.
The target in series [6] is T1, Replicase polyprotein 1ab. The series is described as follows: Inhibition of full-length recombinant SARS-CoV-2 3CL protease expressed in Escherichia coli BL21 (DE3) cells using fluorogenic MCA-AVLQSGFR-Lys (Dnp)-Lys-NH2 substrate preincubated for 10 mins followed by substrate addition measured after 20 mins by FRET assay.
Series [7] addresses Replicase polyprotein 1ab (Severe acute respiratory syndrome coronavirus 2) (UniProt P0DTD1). Nature of the series: Binding affinity to full-length recombinant SARS-CoV-2 3CL protease expressed in Escherichia coli BL21 (DE3) cells assessed as Gibbs free energy change by MM-GBSA method.
The target of series [8] is T1, Replicase polyprotein 1ab. The series is described as follows: Inhibition of SARS-CoV-2 PLpro using RLRGG-AMC substrate preincubated for 30 mins followed by substrate addition measured for 5 mins by fluorescence based assay. An outline of the steps:
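PLpro at 50 nM with serially diluted compound in 50 mM HEPES pH 7.5, 0.1 mg/mL BSA, incubated 30 min. RLRGG-AMC added to 20 μM final. Fluorescence (ex 360/em 460 nm) read every 1 min for 5 min. Rates compared with DMSO control.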

The target of a further series is Chymotrypsin (Homo sapiens, UniProt Q99895+P17538+P40313+Q6GPI1). Nature of the series: Inhibition of chymotrypsin (unknown origin) using N-succinyl-AAPF-AMC as substrate preincubated for 10 mins followed by substrate addition measured for 10 mins by fluorescence based assay. The series is classed as protein assay. An outline of the steps: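 Chymotrypsin at 5 nM final with serially diluted compound in PBS pH 7.4, incubated 10 min. N-succinyl-AAPF-AMC added at 10 μM final. Fluorescence (ex 380/em 460 nm) read every 1 min for 10 min. Rates relative to DMSO.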

The target in a further series is Cathepsin B (Homo sapiens, UniProt P07858). Nature of the series: Inhibition of human Cathepsin B using Z-RR-AMC as substrate preincubated for 30 mins followed by substrate addition measured for 10 mins by FRET assay. In outline:
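Cathepsin B (0.25 units) with compound in 20 mM sodium acetate pH 5.5, 1 mM EDTA, 2 mM DTT, incubated 30 min at ambient temperature. Z-RR-AMC added at 1 μM final. Fluorescence (ex 340/em 440 nm) read every 1 min for 10 min. Rates relative to DMSO.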

Another series addresses Procathepsin L (Homo sapiens, UniProt P07711). Nature of the series: Inhibition of human Cathepsin L using Z-VVR-AMC as substrate measured for 10 mins by fluorescence based assay.

Each structure is given as a SMILES string.

Chain of Procathepsin L (P07711 whole entry): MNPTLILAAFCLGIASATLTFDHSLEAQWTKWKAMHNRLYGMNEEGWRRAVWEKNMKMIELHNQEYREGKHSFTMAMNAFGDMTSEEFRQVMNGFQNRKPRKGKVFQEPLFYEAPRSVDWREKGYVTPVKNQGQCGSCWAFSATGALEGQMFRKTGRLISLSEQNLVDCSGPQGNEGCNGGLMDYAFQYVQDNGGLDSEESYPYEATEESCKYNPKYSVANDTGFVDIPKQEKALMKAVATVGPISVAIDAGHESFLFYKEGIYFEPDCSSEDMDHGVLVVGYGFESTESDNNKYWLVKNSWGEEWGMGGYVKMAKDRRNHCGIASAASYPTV

As to `C/N=c1\nc(-c2ccc(OC)cc2)n(-c2ccccc2)s1`, in series [1], the IC50 was 165 nM.

With `C/N=c1\nc(-c2ccc(OC)cc2)n(-c2ccc(F)cc2)s1`, the IC50 in [1] is 373 nM.

`FC1(F)CC(/N=c2\nc(-c3ccccc3)n(-c3ccccc3)s2)C1`: the IC50 in series [1] came to 323 nM.

Turning to `C/N=c1\nc(-c2ccccc2)n(-c2ccc(F)cc2)s1`, the IC50 in [1] worked out at 124 nM.

Consider `C/N=c1\nc(-c2ccc(OC)cc2)n(-c2cc(F)c(F)c(F)c2)s1`, for which, in series [1], the IC50 is 582 nM. Also, the EC50 with SARS-CoV-2 stood at 9.34 µM. Further, the cytotoxic concentration (CC50) in the series with Vero C1008 was above 100 µM.

Take `C/N=c1\nc(-c2ccc(Cl)cc2)n(-c2ccccc2)s1`: the IC50 in series [1] was determined as 136 nM.

On to `C/N=c1\nc(-c2ccccc2)n(-c2ccccc2)s1`, for which the IC50 in series [1] amounted to 193 nM; in [3], 409 nM; in series [4], 302 nM; in series [5], 206 nM; in series [6] it was 191 nM; in series [8] it was 655 nM. Also, the IC50 was above 100 µM on Chymotrypsin, above 50 µM at Cathepsin B and above 100 µM against Procathepsin L. Moreover, the Kd in [2] amounted to 798 nM. For the same compound, the deltaG in series [7] is -58.2 kJ/mol.

Take `CCOc1ccc(-c2n/c(=N\C)sn2-c2ccc(F)cc2)cc1`: the IC50 in series [1] worked out at 462 nM. The EC50 in the series with SARS-CoV-2 worked out at 14.8 µM. The same compound returned a CC50 with Vero C1008 above 100 µM.

Consider `c1ccc(-c2n/c(=N\C3CC3)sn2-c2ccccc2)cc1`, for which the IC50 in series [1] was 143 nM.

For `CN=C(S)N=C(Nc1ccccc1)c1ccccc1`, the IC50 in series [1] was 40000 nM. Further, the deltaG in series [7] was -47.6 kJ/mol.

Turning to `C/N=c1\nc(-c2ccc(F)cc2)n(-c2ccccc2)s1`, the half-maximal inhibitory concentration (IC50) in series [1] is 118 nM; in series [8], 448 nM; against Chymotrypsin, above 100 µM; on Cathepsin B, above 50 µM; against Procathepsin L, above 100 µM. The EC50 with SARS-CoV-2 turned out to be 7.25 µM. This compound yielded a CC50 in the series with Vero C1008 above 100 µM.
